Source: PMC3962999 (The Biochemical journal, 2011)
Positions count from the first letter of the chain named.

Key:
PBD1 (PPIP5K1) = target: T1, PBD1 (PPIP5K1) (Homo sapiens, UniProt Q6PFW1); test: SPR equilibrium binding to immobilized lipid vesicles, PBD1; conditions: SPR, in words
T1 sequence (Q6PFW1 382-917): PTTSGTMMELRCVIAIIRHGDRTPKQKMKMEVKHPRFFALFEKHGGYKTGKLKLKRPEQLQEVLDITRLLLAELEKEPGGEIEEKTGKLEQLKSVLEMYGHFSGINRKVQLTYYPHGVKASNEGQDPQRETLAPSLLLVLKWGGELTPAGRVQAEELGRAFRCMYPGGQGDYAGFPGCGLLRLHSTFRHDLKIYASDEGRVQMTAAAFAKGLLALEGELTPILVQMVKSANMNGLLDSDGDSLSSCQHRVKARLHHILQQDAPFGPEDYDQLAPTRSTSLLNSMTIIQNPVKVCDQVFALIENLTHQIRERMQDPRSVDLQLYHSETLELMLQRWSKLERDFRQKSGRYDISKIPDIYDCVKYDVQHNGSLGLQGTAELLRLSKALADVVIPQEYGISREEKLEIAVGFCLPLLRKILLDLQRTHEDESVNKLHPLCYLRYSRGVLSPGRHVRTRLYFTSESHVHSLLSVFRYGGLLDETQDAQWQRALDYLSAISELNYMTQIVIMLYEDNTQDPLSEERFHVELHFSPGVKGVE
In short: (§1)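 Large unilamellar vesicles (PtdCho/PtdE/test phosphoinositide 77:20:3) were captured on an L1 chip to 5000 RU. Signals were corrected against phosphoinositide-free vesicles. Kd came from nonlinear fitting of Req = Rmax/(1+Kd/C). Concentrations were: GRP-1 PH domain 2.5–125 nM; PBD1 on PtdIns(3,4,5)P₃ 5–150 nM; bisphosphate vesicles 75–1900 nM.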

PBD1R417A = target: T2, PBD1R417A (Homo sapiens, UniProt Q6PFW1, R417A); test: SPR equilibrium binding, PBD1 R417A mutant; conditions: results not shown
T2 sequence (Q6PFW1 382-917 R417A): T1 sequence (Q6PFW1 382-917) with R36A

PBD2 (PPIP5K2) = target: T3, PBD2 (PPIP5K2) (Homo sapiens, UniProt O43314); test: SPR equilibrium binding to immobilized lipid vesicles, PBD2; conditions: SPR, in words
T3 sequence (O43314 371-901 isoform O43314-2): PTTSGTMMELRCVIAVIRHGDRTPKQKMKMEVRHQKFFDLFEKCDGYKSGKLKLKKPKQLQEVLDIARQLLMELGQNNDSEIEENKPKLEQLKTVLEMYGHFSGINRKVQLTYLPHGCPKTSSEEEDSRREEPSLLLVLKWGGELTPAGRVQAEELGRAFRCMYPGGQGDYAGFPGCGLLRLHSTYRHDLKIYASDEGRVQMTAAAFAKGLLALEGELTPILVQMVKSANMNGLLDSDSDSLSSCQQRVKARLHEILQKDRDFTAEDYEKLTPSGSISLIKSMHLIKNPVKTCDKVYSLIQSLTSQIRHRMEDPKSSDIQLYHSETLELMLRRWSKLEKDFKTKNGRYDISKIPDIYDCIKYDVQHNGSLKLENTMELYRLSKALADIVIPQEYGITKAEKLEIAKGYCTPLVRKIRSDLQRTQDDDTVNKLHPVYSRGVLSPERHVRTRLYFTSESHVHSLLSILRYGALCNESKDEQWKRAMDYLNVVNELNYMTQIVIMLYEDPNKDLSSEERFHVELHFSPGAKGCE
In short: as §1

PtdIns(4,5)P2
binding to PBD1 (PBD1 (PPIP5K1)): significantly weaker ligands
binding to PBD1 R417A (PBD1R417A): eliminated all detectable binding
binding to PBD2 (PBD2 (PPIP5K2)): relatively weakly
